The record followed here is ChEMBL document CHEMBL4334447, “Discovery of 4-Aminoquinoline-3-carboxamide Derivatives as Potent Reversible Bruton's Tyrosine Kinase Inhibitors for the Treatment of Rheumatoid Arthritis” (J Med Chem, 2019).

Each structure is given as a SMILES string. Activity calls are given as the source filed them. The calls are words filed in the database; no cut-off is given here.

The target of data set [1] is T1, Tyrosine-protein kinase Tec (Homo sapiens, UniProt P42680).
T1 sequence (P42680 whole entry): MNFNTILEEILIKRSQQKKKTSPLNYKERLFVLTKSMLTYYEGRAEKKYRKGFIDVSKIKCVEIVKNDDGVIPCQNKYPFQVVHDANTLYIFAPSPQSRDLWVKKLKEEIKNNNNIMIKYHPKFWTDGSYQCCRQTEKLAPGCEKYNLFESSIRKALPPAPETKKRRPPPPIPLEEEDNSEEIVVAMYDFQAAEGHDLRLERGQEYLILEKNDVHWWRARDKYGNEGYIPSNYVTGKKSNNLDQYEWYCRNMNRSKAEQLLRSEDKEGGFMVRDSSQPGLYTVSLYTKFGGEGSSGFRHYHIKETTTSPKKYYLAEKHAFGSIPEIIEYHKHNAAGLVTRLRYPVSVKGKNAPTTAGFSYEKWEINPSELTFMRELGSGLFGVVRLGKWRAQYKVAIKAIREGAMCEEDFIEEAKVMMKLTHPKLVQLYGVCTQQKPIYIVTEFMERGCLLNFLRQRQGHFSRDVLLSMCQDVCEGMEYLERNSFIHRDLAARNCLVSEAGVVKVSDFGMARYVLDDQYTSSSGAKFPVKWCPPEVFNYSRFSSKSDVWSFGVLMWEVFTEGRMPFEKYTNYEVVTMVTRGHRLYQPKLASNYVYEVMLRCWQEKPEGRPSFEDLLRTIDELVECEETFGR
Description: Inhibition of recombinant human N-terminal GST-fused TEC catalytic domain (359 to 631 residues) expressed in baculovirus expression system using biotin-labelled STK/TK as substrate measured after 1 hr by HTRF assay. The essentials:
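HTRF KinEase format: TEC kinase and substrate mixed with serial compound concentrations at rt, then ATP added to start. Stopped after 1 h with EDTA detection solution containing europium anti-phosphotyrosine antibody and streptavidin-XL665. Read after a further 1 h at rt. Mean of ≥3 assays in triplicate.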
In general terms: Time-resolved FRET reads energy transfer from a long-lived donor to a nearby acceptor.

Data set [2] concerns the target Proto-oncogene tyrosine-protein kinase Src (Homo sapiens, UniProt P12931). Description: Inhibition of recombinant full-length human SRC using KVEKIGEGTYGVVYK as substrate measured after 40 mins in presence of [gamma33P]ATP by scintillation counting analysis. The gist of the method: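 Started with Mg/ATP at room temperature; 40 min incubation. Stopped with 0.5% phosphoric acid, filtermat-spotted, washed, scintillation counted. Mean of ≥3 assays in triplicate.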

In data set [3] the target is Tyrosine-protein kinase Fyn (Homo sapiens, UniProt P06241). Description: Inhibition of human full-length recombinant FYN using KVEKIGEGTYGVVYK as substrate measured after 40 mins in presence of [gamma-33P]-ATP by scintillation counting analysis. The gist of the method: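 Started with Mg/ATP; 40 min at room temperature. Stopped with 0.5% phosphoric acid, spotted onto P30 filtermat, washed, scintillation counted. Mean of ≥3 assays in triplicate.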

For data set [4], the target named is Tyrosine-protein kinase Yes (Homo sapiens, UniProt P07947). The data set can be described thus: Inhibition of human full-length recombinant YES using poly(Glu, Tyr) 4:1 as substrate measured after 40 mins in presence of [gamma-33P]-ATP by scintillation counting analysis. The essentials: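 Started with Mg/ATP at room temperature; 40 min incubation. Stopped with 0.5% phosphoric acid, spotted onto Filtermat A, washed, scintillation counted. Mean of ≥3 assays in triplicate.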

For data set [5], the species on record is Homo sapiens. The data set can be described thus: Selectivity ratio of IC50 for recombinant human ITK (352 to 617 residues) to IC50 for inhibition of FAM-labeled peptide binding to full-length human N-terminal GST-tagged BTK (2 to 659 residues) expressed in baculovirus infected Sf21 insect cells. The gist of the method:
(§1)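 Ratio of kinase IC50 to BTK IC50. BTK measured by off-chip mobility shift: compound preincubated 10 min with BTK in 50 mM HEPES pH 7.5, 0.01% Brij-35, then FAM-labelled peptide and ATP added, 28 °C. Stopped with EDTA buffer; percent conversion fitted for IC50. Each panel kinase assayed in triplicate.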

For data set [6], the species on record is Homo sapiens. The data set can be described thus: Selectivity ratio of IC50 for recombinant mouse full-length BLK V421E mutant to IC50 for inhibition of FAM-labeled peptide binding to full-length human N-terminal GST-tagged BTK (2 to 659 residues) expressed in baculovirus infected Sf21 insect cells. The gist of the method: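 Ratio is BLK IC50 divided by BTK IC50. BLK: radiometric, 50 mM Tris pH 7.5, 0.1 mM EGTA, 0.1 mM Na3VO4, 0.1% mercaptoethanol, 0.1 mg/mL poly(Glu,Tyr) 4:1, 10 mM Mg acetate, [γ-33P]ATP, 40 min room temperature, phosphoric acid stop, filter-bound scintillation counting. BTK: off-chip mobility shift with FAM-peptide. Triplicates, ≥3 assays.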

The species named for data set [7] is Homo sapiens. The data set can be described thus: Selectivity ratio of IC50 for human full-length recombinant FYN to IC50 for inhibition of FAM-labeled peptide binding to full-length human N-terminal GST-tagged BTK (2 to 659 residues) expressed in baculovirus infected Sf21 insect cells. The gist of the method:
as §1

The nature of data set [8]: Stability in Sprague-Dawley rat plasma assessed as parent compound remaining at 1 uM measured after 2 hrs by LC-MS/MS analysis. The format is ADME, cell-free. Particulars: read-out: Stability. The gist of the method: (§2)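 Compound at 1 µM initial concentration incubated 2 h at 37 °C in plasma. Quenched with 10 volumes of methanol containing internal standard, then centrifuged. Supernatant diluted with an equal volume of water and analysed by LC-MS/MS. Read-out is % parent remaining. Mean of three separate assays run in triplicate.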

A short description of data set [9]: Stability in mouse plasma assessed as parent compound remaining at 1 uM measured after 2 hrs by LC-MS/MS analysis. Particulars: read-out: Stability. Type of data set: ADME, cell-free. The gist of the method:
as §2

Data set [10] can be described thus: Oral bioavailability in Sprague-Dawley rat at 5 mg/kg by LC-MS/MS analysis. The format is ADME, organism-based. Particulars: in vivo. The gist of the method:
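Male Sprague-Dawley rats (187-205 g, n=6 per route). IV group: 2 mg/kg by tail vein in 10% DMSO/90% PEG400, fed animals. Oral group: 5 mg/kg as a 0.5% methylcellulose suspension, fasted animals. Jugular cannula blood taken pre-dose and from 0.033 h (iv only) to 24 h. Plasma stored at -20 °C and analysed by LC-MS/MS.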

The next data set concerns Mus musculus. The data set can be described thus: Antiarthritic activity in complete freund's adjuvant-induced DBA/1 mouse arthritis model assessed as reduction in paw volume at 10 mg/kg, po qd administered starting from 29 day post-CFA challenge and measured on day 29, 33, 36, 40 and 43 by caliper method. Type of data set: functional, organism-based. The essentials: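 Male DBA/1 mice (18-20 g, 4-6 weeks) immunized intradermally at the tail base with bovine type II collagen in CFA on day 0, then challenged with collagen II in IFA on day 20. Randomized on day 29 and dosed orally once daily (n=6 per group) with vehicle as control. Paw thickness measured by caliper on days 29, 33, 36, 40 and 43. Mean ± SEM; Dunnett's test vs vehicle.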

Data set [11] in a line: Toxicity in complete freund's adjuvant-induced DBA/1 mouse arthritis model assessed as effect on appetite at 10 mg/kg, po qd administered starting from 29 day post-CFA challenge and measured on day 29, 33, 36, 40 and 43. Type of data set: organism-based. Particulars: in vivo, 696 h. The gist of the method: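 CIA in male DBA/1 mice: intradermal bovine type II collagen in CFA on day 0, collagen II in IFA boost on day 20. Randomized on day 29 and given oral doses once daily (n=6 per group) alongside vehicle and naive groups. Body weights recorded over the study days.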

Chain of Tyrosine-protein kinase Yes (P07947 whole entry): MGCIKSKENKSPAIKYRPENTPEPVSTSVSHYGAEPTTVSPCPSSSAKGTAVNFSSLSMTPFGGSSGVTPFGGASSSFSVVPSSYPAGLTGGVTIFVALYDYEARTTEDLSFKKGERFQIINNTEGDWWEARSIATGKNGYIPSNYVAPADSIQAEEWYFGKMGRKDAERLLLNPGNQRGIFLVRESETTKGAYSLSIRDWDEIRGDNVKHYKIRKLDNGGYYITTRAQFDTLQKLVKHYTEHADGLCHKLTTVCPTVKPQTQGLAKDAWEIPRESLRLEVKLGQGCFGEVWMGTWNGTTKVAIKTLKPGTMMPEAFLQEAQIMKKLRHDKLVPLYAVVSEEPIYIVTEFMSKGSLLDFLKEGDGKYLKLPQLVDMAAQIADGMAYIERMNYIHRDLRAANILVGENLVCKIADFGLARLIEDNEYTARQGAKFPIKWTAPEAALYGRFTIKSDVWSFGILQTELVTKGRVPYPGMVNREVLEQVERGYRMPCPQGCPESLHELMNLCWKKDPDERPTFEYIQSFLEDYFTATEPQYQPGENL
Chain of Tyrosine-protein kinase Fyn (P06241 whole entry): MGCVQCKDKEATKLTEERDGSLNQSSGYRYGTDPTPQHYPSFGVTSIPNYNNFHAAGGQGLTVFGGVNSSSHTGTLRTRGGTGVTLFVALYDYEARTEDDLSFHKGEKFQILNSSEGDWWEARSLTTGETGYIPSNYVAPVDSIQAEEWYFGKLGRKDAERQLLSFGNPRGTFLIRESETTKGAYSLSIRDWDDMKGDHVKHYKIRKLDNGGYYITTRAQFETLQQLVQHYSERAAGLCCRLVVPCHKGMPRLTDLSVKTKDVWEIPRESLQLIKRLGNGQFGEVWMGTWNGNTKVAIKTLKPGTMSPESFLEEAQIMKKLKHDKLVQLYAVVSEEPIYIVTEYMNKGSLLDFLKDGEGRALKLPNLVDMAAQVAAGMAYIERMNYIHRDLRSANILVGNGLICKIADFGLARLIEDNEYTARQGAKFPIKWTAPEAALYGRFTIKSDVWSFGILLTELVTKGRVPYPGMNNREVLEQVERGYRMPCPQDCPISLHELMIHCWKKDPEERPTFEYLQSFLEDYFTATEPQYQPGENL
Chain of Proto-oncogene tyrosine-protein kinase Src (P12931 2-536 limits assumed): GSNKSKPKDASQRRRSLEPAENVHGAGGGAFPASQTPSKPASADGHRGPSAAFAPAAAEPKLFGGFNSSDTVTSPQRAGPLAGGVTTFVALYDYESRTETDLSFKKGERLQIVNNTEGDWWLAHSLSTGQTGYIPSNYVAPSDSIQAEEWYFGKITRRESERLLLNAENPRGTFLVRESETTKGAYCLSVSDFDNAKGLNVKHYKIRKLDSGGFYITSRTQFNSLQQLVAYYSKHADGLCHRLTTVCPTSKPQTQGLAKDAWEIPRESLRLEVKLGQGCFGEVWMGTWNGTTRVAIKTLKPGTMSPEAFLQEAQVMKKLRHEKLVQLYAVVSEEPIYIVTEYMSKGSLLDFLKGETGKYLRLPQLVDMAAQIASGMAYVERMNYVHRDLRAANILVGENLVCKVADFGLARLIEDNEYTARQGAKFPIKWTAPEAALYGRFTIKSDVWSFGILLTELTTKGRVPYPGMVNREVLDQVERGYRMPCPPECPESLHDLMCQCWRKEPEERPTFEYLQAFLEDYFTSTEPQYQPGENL

Usually IC50 stands for the concentration needed to halve the response being measured. The term bioavailability denotes dose-corrected exposure relative to a reference, in per cent. A high value points to good availability. As for `COc1cc2cn[nH]c2cc1-c1ccc(F)c2c(N)c(C(N)=O)cnc12`, the IC50 in [1] is 227 nM; in data set [2], 903 nM; in data set [3], 165 nM; in [4] it was more than 10000 nM. Moreover, the Ratio IC50 was 58 in the data set listed under Homo sapiens [5], 28 in the data set listed under Homo sapiens [6] and 31 in the data set listed under Homo sapiens [7]. For the same compound, the values for the remaining at 2 h, 1 µM in data set [8] and in [9] were 96% and 98%, respectively. Besides, in data set [10], the bioavailability worked out at 25%. Moreover, in the data set with Mus musculus, the outcome was Active. Moreover, the Activity result in data set [11] is on record as “Non-Toxic”.
